Laboratory results as given in ChEMBL document CHEMBL1123445, “Synthesis and antifolate properties of 5,10-methylenetetrahydro-8,10-dideazaminopterin” (J Med Chem, 1986).
Values after ≈ are worked out from the molar mass of the structure shown.

Tests used:
Dihydrofolate reductase = Dihydrofolate reductase (Lactobacillus casei, UniProt P00381); assay: Compound was evaluated for the inhibition of dihydrofolate reductase (DHFR)derived from Lactobacillus casei; set-up: species or system Lacticaseibacillus casei
Sequence of Dihydrofolate reductase (P00381 whole entry): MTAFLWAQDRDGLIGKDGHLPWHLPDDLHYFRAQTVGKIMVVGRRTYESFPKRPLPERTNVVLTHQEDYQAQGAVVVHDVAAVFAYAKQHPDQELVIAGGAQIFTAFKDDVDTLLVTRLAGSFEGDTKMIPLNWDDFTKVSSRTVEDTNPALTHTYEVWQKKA

L1210 [1] = assay: Compound was evaluated for inhibitory activity against DHFR in L1210 cells; type: functional, cell-based, Mus musculus
L1210 [2] = assay: Compound was evaluated for growth inhibition in L1210 murine leukemia cells; type: functional, cell-based; settings: Mus musculus
Lacticaseibacillus casei [3] = assay: Compound was evaluated for growth inhibition in Lactobacillus casei ATCC 7469; type: functional, organism-based
In short: (§1)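 Lactobacillus casei growth was measured in medium with folate at 1 ng/mL.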

Lacticaseibacillus casei [4] = assay: Compound was evaluated for growth inhibition in Lactobacillus casei MTX-resistant; type: functional, organism-based; in short: as §1
Thymidylate synthase = biological target: T1, Thymidylate synthase (Lactobacillus casei, UniProt P00469); assay: Compound was evaluated for the inhibition of thymidylate synthase (TS) derived from Lactobacillus casei; set-up: species or system Lacticaseibacillus casei
T1 sequence (P00469 whole entry): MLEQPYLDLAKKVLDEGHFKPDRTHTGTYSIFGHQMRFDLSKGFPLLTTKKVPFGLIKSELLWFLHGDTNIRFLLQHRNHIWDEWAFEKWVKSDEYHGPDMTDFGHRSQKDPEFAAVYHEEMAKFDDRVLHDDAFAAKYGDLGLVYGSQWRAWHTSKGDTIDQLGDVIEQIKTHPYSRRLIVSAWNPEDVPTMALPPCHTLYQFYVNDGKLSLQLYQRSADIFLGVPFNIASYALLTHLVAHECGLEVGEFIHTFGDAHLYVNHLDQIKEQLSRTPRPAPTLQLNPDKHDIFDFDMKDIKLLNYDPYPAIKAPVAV

Enterococcus faecium [5] = assay: Compound was evaluated for growth inhibition in Streptococcus faecium ATCC 8043; type: functional, organism-based
In short: (§2)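 Bacterial growth inhibition was run in medium with folate at 1 ng/mL.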

Enterococcus faecium [6] = assay: Compound was evaluated for growth inhibition in Streptococcus faecium MTX-resistant; type: functional, organism-based; in short: as §2
[7] = Lacticaseibacillus casei, read-out: IC50

Structure (SMILES) | IC50 (Dihydrofolate reductase) [nM] | Ki (L1210 [1]) [nM] | IC50 (L1210 [2]) [nM] | IC50 (Lacticaseibacillus casei [3]) [ng/mL] | IC50 (Lacticaseibacillus casei [4]; [7]) [ng/mL] | IC50 (Thymidylate synthase) [nM] | IC50 (Enterococcus faecium [5]) [ng/mL] | IC50 (Enterococcus faecium [6]) [ng/mL] | IC50 (Lacticaseibacillus casei [4]) [ng/mL]
Nc1nc(N)c2c(n1)CCC1CC(c3ccc(C(=O)NC(CCC(=O)O)C(=O)O)cc3)C(=O)N21 (configuration not stated) | 1600 | > 10 | > 10000 | 0.54 (≈ 0.00115 µM) | > 10000 | > 200000 | 6.2 (≈ 0.0132 µM) | > 10000 | 
Nc1nc(N)c2c(n1)CCC1CC(c3ccc(C(=O)NC(CCC(=O)O)C(=O)O)cc3)CN21 (configuration not stated) | 1500 | > 10 | 250 | 1 (≈ 0.0022 µM) | > 10000 | > 500000 | 2 (≈ 0.0044 µM) | 530 (≈ 1.17 µM) | 
CN(Cc1cnc2nc(N)nc(N)c2n1)c1ccc(C(=O)N[C@@H](CCC(=O)O)C(=O)O)cc1 [METHOTREXATE] |  | 0.0032 | 2.5 | 0.009 (≈ 1.98e-05 µM) |  |  | 0.2 (≈ 0.00044 µM) | 3300 (≈ 7.26 µM) | > 500000
